Test results reported in ChEMBL document CHEMBL4251608, “Emimycin and its nucleoside derivatives: Synthesis and antiviral activity” (Eur J Med Chem, 2018).
Active and inactive are the calls of the source. The rule behind the calls is not given here.

Assays:
[1] = system: Influenza B virus; experiment: Antiviral activity against Influenza B virus B/Ned/537/05 infected in MDCK cells assessed as reduction in virus-induced cytopathic effect by MTS assay; type: functional, organism-based; conditions: B/Ned/537/05, MDCK
[2] = system: Influenza A virus; experiment: Antiviral activity against Influenza A virus A/Ned/378/05(H1N1) infected in MDCK cells assessed as reduction in virus-induced cytopathic effect by MTS assay; type: functional, organism-based
[3] = system: Respiratory syncytial virus; experiment: Antiviral activity against RSV infected in human HeLa cells at 100 uM; type: functional, organism-based
[4] = Cytotoxicity against MDCK cells assessed as reduction in cell viability by MTS assay; type: cell-based, Canis lupus familiaris; conditions: dog
[5] = system: HeLa; experiment: Cytotoxicity against human HeLa cells at 100 uM; type: cell-based
[6] = Cytotoxicity against MDCK cells assessed as alteration in cell morphology by microscopic method; type: cell-based, Canis lupus familiaris; conditions: dog
How it was run: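 MDCK cells exposed to compounds (up to 100 µM) and examined microscopically. MCC taken as the minimum concentration causing a detectable alteration of normal cell morphology.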

[7] = system: H3N2 subtype; experiment: Antiviral activity against Influenza A virus A/HK/7/87(H3N2) infected in MDCK cells assessed as reduction in virus-induced cytopathic effect by MTS assay; type: functional, organism-based; conditions: A/Hong Kong/7/1987(H3N2)
[8] = system: Human alphaherpesvirus 1; experiment: Antiviral activity against HSV1 KOS infected in HEL cells assessed as reduction in virus-induced cytopathic effect after 2 to 3 days; type: functional, organism-based; conditions: Human alphaherpesvirus 1, KOS
How it was run: (§1)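 Confluent HEL fibroblasts were infected with 100 CCID50 of HSV. After 2 h adsorption the virus was removed and cells were incubated with varying compound concentrations. Virus-induced cytopathicity was scored 2-3 days post-infection. […] Data are the mean of two independent experiments.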

[9] = system: Human alphaherpesvirus 3; experiment: Antiviral activity against TK-defecient VZV 07-1 infected in HEL cells assessed as reduction in plaque formation after 5 days; type: functional, organism-based; conditions: Human alphaherpesvirus 3, 07-1, HEL, 120 h
[10] = system: Human alphaherpesvirus 1; experiment: Antiviral activity against acyclovir-resistant HSV1 KOS harboring TK- mutant infected in HEL cells assessed as reduction in virus-induced cytopathic effect after 2 to 3 days; type: functional, organism-based; conditions: Human alphaherpesvirus 1, KOS; how it was run: as §1
[11] = system: Human alphaherpesvirus 3; experiment: Antiviral activity against TK-positive VZV Oka infected in HEL cells assessed as reduction in plaque formation after 5 days; type: functional, organism-based; conditions: Human alphaherpesvirus 3, strain Oka vaccine, 120 h
[12] = system: Human alphaherpesvirus 2; experiment: Antiviral activity against HSV2 strain G infected in HEL cells assessed as reduction in virus-induced cytopathic effect after 2 to 3 days; type: functional, organism-based; conditions: Human alphaherpesvirus 2, strain G; how it was run: as §1
[13] = Cytotoxicity against HEL cells assessed as reduction in cell viability after 3 days by coulter counting method; type: cell-based; conditions: human
How it was run: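 HEL fibroblasts seeded at 5 x 10^3 cells/well, left to proliferate 24 h, then given medium with varying compound concentrations. After 3 days at 37 °C, cells counted with a Coulter counter.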

[14] = system: Human betaherpesvirus 5; experiment: Antiviral activity against HCMV Davis infected in HEL cells assessed as reduction in virus-induced cytopathic effect after 6 to 7 days; type: functional, organism-based; conditions: Human betaherpesvirus 5, Davis
How it was run: (§2)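 Confluent HEL fibroblasts were inoculated with 100 CCID50 of HCMV. After 2 h adsorption the inoculum was removed and cells were incubated with varying compound concentrations. Viral cytopathicity was recorded 6-7 days post-infection. […] Data are the mean of two independent experiments.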

[15] = system: Human betaherpesvirus 5; experiment: Antiviral activity against HCMV AD169 infected in HEL cells assessed as reduction in virus-induced cytopathic effect after 6 to 7 days; type: functional, organism-based; conditions: Human betaherpesvirus 5, AD169, HEL; how it was run: as §2
[16] = Cytotoxicity against HEL cells assessed as alteration in cell morphology after 3 days by microscopic method; type: cell-based; conditions: human
How it was run: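 HEL cells were treated with test compounds. MCC is the minimum concentration causing a microscopically detectable alteration of cell morphology. Data are the mean of two independent experiments.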

[17] = system: Escherichia coli; experiment: Antibacterial activity against Escherichia coli; type: functional, organism-based
[18] = system: Enterococcus faecium; experiment: Antibacterial activity against Streptococcus faecium; type: functional, organism-based
[19] = Selectivity index, ratio of CC50 for HEL cells to EC50 for TK-positive VZV Oka infected in HEL cells; type: toxicity, cell-based; conditions: human, read-out: Ratio CC50/EC50
How it was run: (§3)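 SI = CC50/EC50, with both values from HEL fibroblasts. For the antiviral part, confluent cultures were inoculated with 100 CCID50 (HSV) or 20 PFU (VZV Oka). After 2 h adsorption the inoculum was removed and compounds added. Cytopathicity was scored at 2-3 days (HSV) and plaques at 5 days (VZV). CC50 came from Coulter counting of cell growth after 3 days.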

[20] = Selectivity index, ratio of CC50 for HEL cells to EC50 for HSV2 strain G infected in HEL cells; type: toxicity, cell-based; conditions: human, read-out: Ratio CC50/EC50; how it was run: as §3
[21] = Selectivity index, ratio of CC50 for HEL cells to EC50 for HSV1 KOS infected in HEL cells; type: toxicity, cell-based; conditions: human, read-out: Ratio CC50/EC50; how it was run: as §3
[22] = Ratio of EC50 for TK-defecient VZV 07-1 infected in HEL cells to EC50 for TK-positive VZV Oka infected in HEL cells; type: functional
How it was run: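 Confluent HEL fibroblasts were inoculated with 20 PFU of VZV, either TK− strain 07−1 or Oka. After 2 h adsorption the inoculum was removed and compound was added at varying concentrations. […] The ratio is the TK− EC50 over the Oka EC50.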

[23] = system: Human alphaherpesvirus 1; experiment: Ratio of EC50 for acyclovir-resistant HSV1 KOS harboring TK- mutant infected in HEL cells to EC50 for HSV1 KOS infected in HEL cells; type: functional
How it was run: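 HEL fibroblasts were infected with 100 CCID50 of TK− ACV-resistant HSV-1 KOS or wild-type KOS, with 2 h adsorption, then incubated with varying compound concentrations. Cytopathicity was read at 2-3 days to give EC50 values. The ratio is TK− EC50 divided by wild-type EC50.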

Compound	EC50 [1]	EC50 [2]	Activity [3]	CC50 [4]	Activity [5]	MCC [6]	EC50 [7]	EC50 [8]	EC50 [9]	EC50 [10]	EC50 [11]	EC50 [12]	CC50 at 72 h [13]	EC50 [14]	EC50 [15]	further results
O=c1c[n+]([O-])ccn1[C@@H]1O[C@H](CO)[C@@H](O)[C@H]1O	> 100 µM	> 100 µM	inactive	> 100 µM	Non-Toxic	> 100 µM	> 100 µM	–	–	–	–	–	–	–	–	–
Cc1cn([C@@H]2C[C@H](O)[C@@H](CO)O2)c(=O)c[n+]1[O-]	–	–	–	–	–	–	–	> 412 µM	> 412 µM	> 412 µM	328 µM	> 412 µM	> 412 µM	> 412 µM	> 82 µM	–
Cc1cn([C@@H]2O[C@H](CO)[C@@H](O)[C@H]2O)c(=O)c[n+]1[O-]	> 100 µM	> 100 µM	inactive	> 100 µM	Non-Toxic	> 100 µM	> 100 µM	–	–	–	–	–	–	–	–	–
Nc1nc2c(ncn2COCCO)c(=O)[nH]1 [ACYCLOVIR]	–	–	–	–	–	–	–	0.38 µM	–	88.8 µM	–	–	> 444 µM	–	–	MCC at 72 h [16]: > 444 µM
CCc1cn([C@@H]2O[C@H](CO)[C@@H](O)[C@H]2O)c(=O)c[n+]1[O-]	> 100 µM	> 100 µM	inactive	> 100 µM	Non-Toxic	> 100 µM	> 100 µM	–	–	–	–	–	–	–	–	–
O=c1c[n+]([O-])ccn1[C@@H]1C[C@H](O)[C@@H](CO)O1	–	–	–	–	–	–	–	> 438 µM	> 438 µM	> 438 µM	438 µM	> 438 µM	> 438 µM	> 438 µM	> 87 µM	–
Nc1ccn(C[C@@H](CO)OCP(=O)(O)O)c(=O)n1 [CIDOFOVIR]	–	–	–	–	–	–	–	2.81 µM	–	1.56 µM	–	1.97 µM	> 358 µM	1.58 µM	1.04 µM	MCC at 72 h [16]: > 358 µM
Cc1c[nH]c(=O)c[n+]1[O-]	> 100 µM	> 100 µM	inactive	> 100 µM	Non-Toxic	> 100 µM	> 100 µM	–	–	–	–	–	–	–	–	–
Cc1cn([C@H]2O[C@H](CO)[C@@H](O)[C@H]2O)c(=O)c[n+]1[O-]	> 100 µM	> 100 µM	inactive	> 100 µM	Non-Toxic	> 100 µM	> 100 µM	–	–	–	–	–	–	–	–	–
O=c1c[n+]([O-])cc[nH]1	> 100 µM	> 100 µM	inactive	> 100 µM	Non-Toxic	> 100 µM	> 100 µM	–	–	–	–	–	–	–	–	EC50 [17]: 10 µM; EC50 [18]: 8 µM
O=c1c[n+]([O-])ccn1[C@H]1O[C@H](CO)[C@@H](O)[C@H]1O	> 100 µM	> 100 µM	inactive	> 100 µM	Non-Toxic	> 100 µM	> 100 µM	–	–	–	–	–	–	–	–	–
CCc1cn([C@H]2C[C@H](O)[C@@H](CO)O2)c(=O)c[n+]1[O-]	–	–	–	–	–	–	–	8.55 µM	138 µM	> 390 µM	7.77 µM	145 µM	> 390 µM	> 78 µM	> 78 µM	–
O=c1c[n+]([O-])ccn1[C@H]1C[C@H](O)[C@@H](CO)O1	–	–	–	–	–	–	–	> 438 µM	> 438 µM	> 438 µM	> 438 µM	> 438 µM	> 438 µM	> 438 µM	> 438 µM	–
Cc1cn([C@H]2C[C@H](O)[C@@H](CO)O2)c(=O)c[n+]1[O-]	–	–	–	–	–	–	–	1.79 µM	6.91 µM	59.4 µM	0.99 µM	17.5 µM	> 412 µM	> 412 µM	> 412 µM	selectivity ratio [19]: > 416; selectivity ratio [20]: 24; selectivity ratio [21]: 230; Ratio EC50 [22]: 7; Ratio EC50 [23]: 30; MCC at 72 h [16]: 169 µM
O=c1[nH]c(=O)n([C@H]2C[C@H](O)[C@@H](CO)O2)cc1/C=C/Br [BRIVUDINE]	–	–	–	–	–	–	–	0.068 µM	6.66 µM	20.1 µM	0.035 µM	–	> 300 µM	–	–	MCC at 72 h [16]: > 300 µM
CCc1c[nH]c(=O)c[n+]1[O-]	> 100 µM	> 100 µM	inactive	> 100 µM	Non-Toxic	> 100 µM	> 100 µM	–	–	–	–	–	–	–	–	–
CCc1cn([C@@H]2C[C@H](O)[C@@H](CO)O2)c(=O)c[n+]1[O-]	–	–	–	–	–	–	–	174 µM	174 µM	> 390 µM	142 µM	204 µM	> 390 µM	> 78 µM	> 78 µM	–
CCc1cn([C@H]2O[C@H](CO)[C@@H](O)[C@H]2O)c(=O)c[n+]1[O-]	> 100 µM	> 100 µM	inactive	> 100 µM	Non-Toxic	> 100 µM	> 100 µM	–	–	–	–	–	–	–	–	–
